Data from ChEMBL document CHEMBL4229555, “Design, synthesis and structure-activity relationship study of novel naphthoindolizine and indolizinoquinoline-5,12-dione derivatives as IDO1 inhibitors” (Bioorg Med Chem, 2018).

How the values were obtained:
[1] = molecular target: T1, Indoleamine 2,3-dioxygenase 1 (Homo sapiens, UniProt P14902); experiment: Inhibition of IDO1 (unknown origin) assessed as reduction in N'-formlylkynurenine formation at 1 uM using D-Tryptophan as substrate in presence of ascorbate and methylene blue relative to control
Target sequence in this assay (P14902 whole entry, looked up): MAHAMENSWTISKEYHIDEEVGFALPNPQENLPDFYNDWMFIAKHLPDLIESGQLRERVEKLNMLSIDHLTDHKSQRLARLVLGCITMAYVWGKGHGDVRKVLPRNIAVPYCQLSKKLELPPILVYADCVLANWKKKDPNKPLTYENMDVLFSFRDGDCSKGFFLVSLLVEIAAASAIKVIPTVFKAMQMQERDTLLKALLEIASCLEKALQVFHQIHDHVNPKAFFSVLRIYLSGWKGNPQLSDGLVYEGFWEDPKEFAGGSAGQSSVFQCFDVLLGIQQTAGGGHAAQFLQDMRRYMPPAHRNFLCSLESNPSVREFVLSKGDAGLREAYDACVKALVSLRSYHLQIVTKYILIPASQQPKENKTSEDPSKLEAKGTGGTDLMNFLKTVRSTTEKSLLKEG

[2] = molecular target: T1, Indoleamine 2,3-dioxygenase 1; experiment: Inhibition of IDO1 (unknown origin) assessed as reduction in N'-formlylkynurenine formation using D-Tryptophan as substrate in presence of ascorbate and methylene blue; details: in the assay text read “ascorbate” for “aspartate”
In short: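 Room-temperature reaction: 20 nM IDO, 2 mM D-Trp, 20 mM ascorbate, 3.5 μM methylene blue, 0.2 mg/mL catalase in 50 mM potassium phosphate pH 6.5. Initial rates tracked continuously by absorbance rise at 321 nm (N'-formylkynurenine); IC50 by nonlinear regression, normalized dose-response fit.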
Target sequence in this assay (P14902 whole entry): as the sequence (P14902 whole entry, looked up) above

[3] = molecular target: T2, Tryptophan 2,3-dioxygenase (Homo sapiens, UniProt P48775); experiment: Inhibition of recombinant TDO (unknown origin) assessed as reduction in N-formylkynurenine formation using L-Tryptophan as substrate after 75 mins by UV absorption method
In short: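 Recombinant TDO reaction at room temperature in TDO assay buffer with 200 μM L-tryptophan and inhibitor, incubated 75 min; N-formylkynurenine measured by UV absorbance at 321 nm. Blank used buffer in place of enzyme. IC50 from nonlinear regression with normalized dose-response fit.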
Target sequence in this assay (P48775 whole entry): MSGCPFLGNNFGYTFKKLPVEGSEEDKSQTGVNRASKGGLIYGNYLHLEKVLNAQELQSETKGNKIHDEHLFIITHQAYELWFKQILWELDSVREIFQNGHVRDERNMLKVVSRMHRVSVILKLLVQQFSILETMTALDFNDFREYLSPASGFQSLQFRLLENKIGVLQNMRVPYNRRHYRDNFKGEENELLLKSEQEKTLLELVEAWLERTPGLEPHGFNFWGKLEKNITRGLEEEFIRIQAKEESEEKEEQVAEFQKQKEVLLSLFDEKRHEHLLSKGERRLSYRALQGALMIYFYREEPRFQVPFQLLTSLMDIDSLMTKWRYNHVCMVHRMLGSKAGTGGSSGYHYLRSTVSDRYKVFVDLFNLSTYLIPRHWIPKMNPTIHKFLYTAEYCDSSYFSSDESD

[4] = molecular target: T1, Indoleamine 2,3-dioxygenase 1; experiment: Inhibition of IFN-gamma-stimulated IDO1 in human HeLa cells after 24 hrs by Ehrlich's reagent based assay; format: cell-based
In short: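 HeLa cells (40,000/well) adhered 24 h, stimulated with 100 ng/mL human recombinant IFN-γ for 24 h, then given inhibitor in DMSO from 10 μM top dose, 3-fold dilutions to 0.1 μM, for 24 h. Stopped with 30% TCA, 30 min at 50 °C, centrifuged; supernatant mixed with Ehrlich reagent 10 min at room temperature, absorbance at 490 nm.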
Target sequence in this assay (P14902 whole entry): as the sequence (P14902 whole entry, looked up) above

[5] = molecular target: T1, Indoleamine 2,3-dioxygenase 1; experiment: Inhibition of IFN-gamma-stimulated IDO1 in human HeLa cells at 1 uM after 24 hrs by Ehrlich's reagent based assay relative to control; format: cell-based
In short: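 IFN-γ (100 ng/mL, 24 h) induction of IDO1 in HeLa cells plated at 40,000/well after 24 h adherence; inhibitor in DMSO, 24 h incubation. Reaction ended with 30% TCA, heated 30 min at 50 °C, centrifuged, supernatant reacted with Ehrlich reagent 10 min at room temperature; read at 490 nm.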
Target sequence in this assay (P14902 whole entry, looked up): as above

[6] = tested on: HeLa; experiment: Cytotoxicity against human HeLa cells after 48 hrs by MTT assay; format: functional, cell-based
In short: (§1)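 Cells seeded at 3-4 × 10^3 per well and incubated overnight, then exposed to compounds added from 10 mM DMSO stock for 48 h; 1% DMSO as negative control.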

[7] = tested on: HEK-293T; experiment: Cytotoxicity against HEK293T cells after 48 hrs by MTT assay; format: cell-based; details: Homo sapiens
In short: as §1

[8] = molecular target: T2, Tryptophan 2,3-dioxygenase; experiment: Inhibition of recombinant TDO (unknown origin) assessed as reduction in N-formylkynurenine formation at 10 uM using L-Tryptophan as substrate after 75 mins by UV absorption method relative to control
In short: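 Room-temperature UV assay: recombinant TDO with 200 μM L-tryptophan in TDO assay buffer plus inhibitor, 75 min incubation, then absorbance at 321 nm for N-formylkynurenine. Buffer substituted for TDO as blank.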
Target sequence in this assay (P48775 whole entry, looked up): as the sequence (P48775 whole entry) above

[9] = tested on: MCF7; experiment: Cytotoxicity against human MCF7 cells after 48 hrs by MTT assay; format: functional, cell-based; details: MCF7, 48 h
In short: as §1

| inhibition [1] [%] | IC50 [2] [nM] | inhibition [5] [%] | Structure (SMILES) | other results |
| --- | --- | --- | --- | --- |
| 29 |  |  | CN(C)CCNC(=O)c1c2c(n3ccccc13)C(=O)c1cccc(O)c1C2=O |  |
| 65 | 438 |  | COC(=O)c1c2c(n3ccccc13)C(=O)c1ncccc1C2=O |  |
| 56 |  |  | O=C1c2ncccc2C(=O)c2c1c(Cc1ccccc1)c1ccccn21 |  |
| 71.5 | 390 |  | O=C(O)c1cccc(NC(=O)c2c3c(n4ccccc24)C(=O)c2cccnc2C3=O)c1 | IC50 [3]: > 100000 nM |
| 60 |  |  | O=C1c2c(O)cccc2C(=O)c2c1c(C(=O)O)c1ccccn21 |  |
| 27 |  |  | CN(C)CCNC(=O)c1c2c(n3ccccc13)C(=O)c1ccccc1C2=O |  |
| 54 |  |  | Cc1ccn2c3c(c(C(=O)O)c2c1)C(=O)c1ncccc1C3=O |  |
| 34 |  |  | O=C1c2ncccc2C(=O)c2c1c(C(=O)Nc1cccc(Cl)c1)c1ccccn21 |  |
| 68 | 332 |  | CCOC(=O)c1c2c(n3ccccc13)C(=O)c1ccccc1C2=O |  |
| 64 | 134 | 38 | Cc1ccccc1NC(=O)c1c2c(n3ccccc13)C(=O)c1cccnc1C2=O | IC50 [4]: 2660 nM; IC50 [3]: > 100000 nM |
| 24 |  |  | CN(C)CCCNC(=O)c1c2c(n3ccccc13)C(=O)c1ccccc1C2=O |  |
| 68 | 361 |  | O=C1c2cccnc2C(=O)c2c1c(C(=O)Nc1ccccc1)c1ccccn21 | IC50 [3]: 7300 nM |
|  |  |  | COc1cccc2c1C(=O)c1c(O)c3c(c(O)c1C2=O)C[C@@](O)(C(=O)CO)C[C@@H]3O[C@H]1C[C@H](N)[C@H](O)[C@H](C)O1 [DOXORUBICIN] | IC50 [6]: 660 nM; IC50 [7]: 1130 nM |
| 67 | 420 |  | O=C1c2ncccc2C(=O)c2c1c(C(=O)O)c1cc(I)ccn21 |  |
| 61 | 977 |  | CCOC(=O)c1c2c(n3ccccc13)C(=O)c1cccnc1C2=O | inhibition [8]: 14% |
| 67 | 117 | 12 | O=C1c2cccnc2C(=O)c2c1c(C(=O)O)c1cc(I)ccn21 |  |
| 61 | 714 |  | O=C1c2ccccc2C(=O)c2c1c(C(=O)O)c1ccccn21 |  |
| 29.5 |  |  | O=C1c2cccnc2C(=O)c2c1c(C(=O)Nc1cccc(Cl)c1)c1ccccn21 |  |
| 78 | 127 | 43 | CN(C)CCNC(=O)c1c2c(n3ccccc13)C(=O)c1ncccc1C2=O | IC50 [4]: 738 nM; IC50 [3]: 3350 nM; inhibition [8]: 91% |
| 47 |  |  | COc1ccn2c3c(c(C(=O)O)c2c1)C(=O)c1ncccc1C3=O |  |

| inhibition [1] [%] | IC50 [2] [nM] | inhibition [5] [%] | Structure (SMILES) | other results |
| --- | --- | --- | --- | --- |
| 13 |  |  | CC(C)OC(=O)c1c2c(n3ccccc13)C(=O)c1ccccc1C2=O |  |
| 80.5 | 39 | 77 | CSc1ccn2c3c(c(C(=O)NCCN(C)C)c2c1)C(=O)c1ncccc1C3=O | IC50 [4]: 372 nM |
| 77 | 87 | 12 | COC(=O)c1c2c(n3ccccc13)C(=O)c1cccc(O)c1C2=O |  |
| 70 | 288 |  | O=C1c2cccnc2C(=O)c2c1c(C(=O)O)c1ccccn21 | inhibition [8]: 28% |
| 58 | 1190 |  | O=C1c2ncccc2C(=O)c2c1c(C(=O)O)c1ccccn21 |  |
| 77 | 156 | 24 | COC(=O)c1c2c(n3ccccc13)C(=O)c1ccccc1C2=O | inhibition [8]: 40% |
| 74.5 | 148 | 9 | O=C(O)c1cccc(NC(=O)c2c3c(n4ccccc24)C(=O)c2ncccc2C3=O)c1 | IC50 [3]: 41600 nM |
| 34 |  |  | O=C1c2cccnc2C(=O)c2c1c(Cc1ccccc1)c1ccccn21 |  |
| 74.5 | 23 | 22 | NC(=S)NNC(=O)c1c2c(n3ccccc13)C(=O)c1ncccc1C2=O | IC50 [6]: > 20000 nM; IC50 [7]: > 20000 nM; IC50 [3]: 1200 nM; IC50 [9]: > 20000 nM |
| 69 | 299 |  | COc1ccn2c3c(c(C(=O)O)c2c1)C(=O)c1cccnc1C3=O |  |
| 77 | 188 | 81 | CN(C)CCNC(=O)c1c2c(n3ccccc13)C(=O)c1cccnc1C2=O | IC50 [4]: 1240 nM; IC50 [3]: 7150 nM; inhibition [8]: 88% |
| 69 | 448 |  | COC(=O)c1c2c(n3ccccc13)C(=O)c1cccnc1C2=O |  |
|  | 73 | 96 | NS(=O)(=O)NCCNC1=NON/C1=C(/NO)Nc1ccc(F)c(Br)c1 | IC50 [4]: 7 nM |
| 22 |  |  | O=C1c2ccccc2C(=O)c2c1c(C(=O)NCCO)c1ccccn21 |  |
| 72.5 | 50 | 42 | CSc1ccn2c3c(c(C(=O)NCCN(C)C)c2c1)C(=O)c1cccnc1C3=O | IC50 [4]: 1080 nM |
| 15 |  |  | O=C1c2ccccc2C(=O)c2c1c(C(=O)NCCCO)c1ccccn21 |  |
| 35 |  |  | CCOC(=O)c1c2c(n3ccccc13)C(=O)c1ncccc1C2=O |  |
| 62 | 119 | 25 | O=C1c2ncccc2C(=O)c2c1c(C(=O)Nc1ccccc1)c1ccccn21 | IC50 [3]: > 100000 nM |
| 74 | 427 |  | Cc1ccccc1NC(=O)c1c2c(n3ccccc13)C(=O)c1ncccc1C2=O | IC50 [3]: > 100000 nM |
| 70 | 394 |  | Cc1ccn2c3c(c(C(=O)O)c2c1)C(=O)c1cccnc1C3=O |  |
